Measured values from ChEMBL document CHEMBL1133668, “Synthesis and antiviral activity of novel anti-VZV 5-substituted uracil nucleosides with a cyclopropane sugar moiety” (J Med Chem, 2000).
≈ marks a conversion by molar mass, not a printed value.

Columns and labels:
HEL [1] = assay: Tested for inhibitory activity against Varicella zoster virus(VZV) by plaque reduction assay using HEL cells; type: functional, cell-based; conditions: Homo sapiens
[2] = Tested for inhibitory activity against Herpes simplex virus type-1(HSV-1), activity is expressed as IC50.; type: functional
Vero = assay: Tested for cytotoxicity in vero cells, activity is expressed as CC50.; type: functional; conditions: Chlorocebus sabaeus
MRC5 [3] = assay: Tested for Antiherpetic activity against HSV-1 from Tomioka strain in MRC-5 cell lines.; type: functional, cell-based; conditions: Homo sapiens
Summary of the method: (§1)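 Plaque reduction assay in MRC-5 cells, with HSV-1 Tomioka or HSV-2 strain 186 as the challenge virus. […] MRC-5 cells came from a commercial source.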

MRC5 [4] = assay: Tested for Antiherpetic activity against HSV-2 from 186 strain in MRC-5 cell lines.; type: functional, cell-based; conditions: Homo sapiens; summary of the method: as §1
MRC5 [5] = assay: Tested for Antiherpetic activity against VZV from clinical isolates of MRC-5 cell lines.(average of six isolates); type: functional, cell-based; conditions: Homo sapiens
HEL [6] = assay: Tested for Antiherpetic activity against VZV from Kawaguchi strain in HEL cell lines.; type: functional, cell-based; conditions: Homo sapiens
HEL [7] = assay: Tested for Antiherpetic activity against VZV from clinical isolates of HEL cell lines.(average of 11 isolates); type: functional, cell-based; conditions: Homo sapiens

Q: Which results are given for `O=c1ccn(CC2(CO)CC2CO)c(=O)[nH]1` (configuration not stated)?
A: IC50 (HEL [1]): > 100 µg/mL; IC50 [2]: > 500 µg/mL; CC50 (Vero): > 500 µg/mL

Q: With `O=c1[nH]c(=O)n(CC2(CO)CC2CO)cc1F` (configuration not stated) as the molecule, how does the IC50 (HEL [1]) read?
A: > 100 µg/mL

Q: And the IC50 [2]?
A: > 500 µg/mL

Q: What about the CC50 (Vero) of the same molecule?
A: > 500 µg/mL

Q: With `O=c1[nH]c(=O)n(CC2(CO)CC2CO)cc1/C=C/I` (configuration not stated) as the molecule, how does the IC50 (HEL [1]) read?
A: 0.054 µg/mL (≈ 0.143 µM)

Q: What about the IC50 [2] of the same molecule?
A: 24.6 µg/mL (≈ 65.1 µM)

Q: What about the CC50 (Vero) of the same molecule?
A: 330 µg/mL (≈ 873 µM)

Q: Which IC50 (HEL [1]) does the source give for `O=c1[nH]c(=O)n(CC2(CO)CC2CO)cc1Br` (configuration not stated) here?
A: 97 µg/mL (≈ 318 µM)

Q: And the IC50 [2]?
A: 215 µg/mL (≈ 705 µM)

Q: And the CC50 (Vero)?
A: > 500 µg/mL

Q: Which results are given for `Nc1nc2c(ncn2COCCO)c(=O)[nH]1` [ACYCLOVIR]?
A: IC50 (MRC5 [3]): 0.29 µg/mL (≈ 1.29 µM); IC50 [2]: 0.81 µg/mL (≈ 3.6 µM); CC50 (Vero): 820 µg/mL (≈ 3640 µM); IC50 (MRC5 [4]): 0.25 µg/mL (≈ 1.11 µM)

Q: What does the source list for `Nc1nc(O)c2ncn(C[C@]3(CO)C[C@H]3CO)c2n1`?
A: IC50 (MRC5 [3]): 0.0093 µg/mL (≈ 0.0351 µM); IC50 (HEL [1]): 0.67 µg/mL (≈ 2.53 µM); IC50 [2]: 0.02 µg/mL (≈ 0.0754 µM); CC50 (Vero): 240 µg/mL (≈ 905 µM); IC50 (MRC5 [5]): 0.21 µg/mL (≈ 0.792 µM); IC50 (MRC5 [4]): 0.12 µg/mL (≈ 0.452 µM); IC50 (HEL [6]): 0.67 µg/mL (≈ 2.53 µM)

Q: With `O=c1[nH]c(=O)n(CC2(CO)CC2CO)cc1I` (configuration not stated) as the molecule, how does the IC50 (HEL [1]) read?
A: 9.3 µg/mL (≈ 26.4 µM)

Q: What about the IC50 [2] of the same molecule?
A: 90 µg/mL (≈ 256 µM)

Q: And the CC50 (Vero)?
A: > 500 µg/mL

Q: Which results are given for `O=c1[nH]c(=O)n(CC2(CO)CC2CO)cc1/C=C/Cl` (configuration not stated)?
A: IC50 (HEL [1]): 0.07 µg/mL (≈ 0.244 µM); IC50 [2]: 4.3 µg/mL (≈ 15 µM); CC50 (Vero): > 500 µg/mL

Q: Which IC50 (HEL [1]) does the source give for `O=c1[nH]c(=O)n(CC2(CO)CC2CO)cc1Cl` (configuration not stated) here?
A: > 100 µg/mL

Q: And the IC50 [2]?
A: 295 µg/mL (≈ 1130 µM)

Q: And the CC50 (Vero)?
A: > 500 µg/mL

Q: What does the source list for `O=c1[nH]c(=O)n(CC2(CO)CC2CO)cc1/C=C/Br` (configuration not stated)?
A: IC50 (MRC5 [3]): 0.77 µg/mL (≈ 2.33 µM); IC50 (HEL [1]): 0.027 µg/mL (≈ 0.0815 µM); IC50 [2]: 14.5 µg/mL (≈ 43.8 µM); CC50 (Vero): > 500 µg/mL; IC50 (MRC5 [5]): 0.035 µg/mL (≈ 0.106 µM); IC50 (HEL [7]): 0.097 µg/mL (≈ 0.293 µM); IC50 (MRC5 [4]): > 100 µg/mL; IC50 (HEL [6]): 0.027 µg/mL (≈ 0.0815 µM)

Q: With `O=c1[nH]c(=O)n([C@@H]2O[C@H](CO)[C@@H](O)[C@H]2O)cc1/C=C/Br` as the molecule, how does the IC50 (MRC5 [3]) read?
A: 0.14 µg/mL (≈ 0.401 µM)

Q: What about the IC50 (MRC5 [5]) of the same molecule?
A: 0.00031 µg/mL (≈ 0.000888 µM)

Q: Which IC50 (MRC5 [3]) does the source give for `Nc1nc(O)c2ncn(CCC(CO)CO)c2n1` [PENCICLOVIR] here?
A: 0.54 µg/mL (≈ 2.13 µM)

Q: What about the IC50 (HEL [7]) of the same molecule?
A: 10 µg/mL (≈ 39.5 µM)

Q: What about the IC50 (MRC5 [4]) of the same molecule?
A: 1.2 µg/mL (≈ 4.74 µM)

Q: What about the IC50 (HEL [6]) of the same molecule?
A: 5.6 µg/mL (≈ 22.1 µM)

Q: For `Cc1cn(CC2(CO)CC2CO)c(=O)[nH]c1=O` (configuration not stated), which IC50 (HEL [1]) is on record?
A: > 100 µg/mL

Q: And the IC50 [2]?
A: > 500 µg/mL

Q: And the CC50 (Vero)?
A: > 500 µg/mL

Q: For `C#Cc1cn(CC2(CO)CC2CO)c(=O)[nH]c1=O` (configuration not stated), which IC50 (HEL [1]) is on record?
A: > 100 µg/mL

Q: And the IC50 [2]?
A: 310 µg/mL (≈ 1240 µM)

Q: What about the CC50 (Vero) of the same molecule?
A: > 500 µg/mL
